In ChEMBL document CHEMBL4321861, “An Underlying Mechanism of Dual Wnt Inhibition and AMPK Activation: Mitochondrial Uncouplers Masquerading as Wnt Inhibitors” (J Med Chem, 2019) one finds Activity, inhibition and IC50 data, which are given here for two compounds.

One may read the IC50 as the concentration that gives 50% inhibition.

Structures are written as SMILES. Active and inactive are the calls of the source. The rule behind the calls is not given here.

The test system of experiment [1] is LS174T. Description: Induction of mitochondrial dysfunction in human LS174T cells assessed as reduction in mitochondrial ATP production at 3 uM by Seahorse XF real-time assay. The settings on record: Mitochondria. Summed up: (§1)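 About 3×10^4 cells seeded per well in XF96 plates. Next day medium switched to Seahorse XF medium with 25 mM glucose and 1 mM pyruvate. Compound given at 3 μM in DMSO; FCCP 1 μM as reference. Mitochondrial and glycolytic ATP production rates measured by XF Real-Time ATP Rate Assay.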

In experiment [2] the test system is HEK293. Description: Inhibition of LiCl-activated Wnt signaling in HEK293 cells at 3 uM in presence of AMPK inhibitor compound C by TOPFlash reporter gene assay. The experiment is classed as cell-based. Conditions: Homo sapiens. Summed up:
(§2)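 Stable HEK293T Super 8xTOPFlash reporter line (pGL4.83 backbone, puromycin-selected), stimulated with 25 mM LiCl to stabilize β-catenin. Treated with compound in DMSO or DMSO. Luciferase read in 96- or 24-well format. AMPK inhibitor compound C used at 5 μM where applied. At least three independent repeats.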
In general terms: A reporter such as luciferase makes a cellular process visible.

The target of experiment [3] is T1, AMP-activated protein kinase, AMPK (Homo sapiens) (UniProt P54646+O43741+P54619+Q9UGJ0+Q9Y478+Q13131+Q9UGI9). Description: Activation of AMPK in human LS174T cells assessed as increase in AMPK phosphorylation at T172 residue at 3 uM by Western blot analysis. The experiment is classed as cell-based. In outline:
(§3)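 Cells lysed in 50 mM HEPES, 100 mM NaCl, 2 mM EDTA, 1% glycerol, 50 mM NaF, 1 mM Na3VO4, 1% Triton X-100 with protease inhibitors. Western blot probed for total and phospho-AMPK and total and phospho-ACC, with actin loading control. Compounds given in DMSO. At least three independent repeats.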
A general note: In western blotting, separated proteins are transferred to a membrane and probed.

For experiment [4], the system named is HEK293. Description: Effect on FOP reporter expression in LiCl-induced HEK293T cells incubated for 24 hrs by luciferase reporter gene assay. The experiment is classed as functional, cell-based. Conditions: Homo sapiens. In outline:
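HEK293T cells transiently transfected with Super 8x TOPFlash or 8x FOPFlash plus control Renilla reporter. Wnt signaling activated with LiCl or Wnt3A. Cells treated with DMSO or compound in DMSO. Luciferase activity read.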

Experiment [5] concerns LS174T. Description: Inhibition of Wnt in human LS174T cells assessed as reduction in Axin2 expression at 1 uM by Western blot analysis. The experiment is classed as cell-based. Summed up:
(§4)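 Colorectal cancer cells (DLD-1, LS174T, SW620) treated with a compound dose series in DMSO. Lysates immunoblotted for Axin2, c-Myc and cyclin D1. At least three independent repeats.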

The species named for experiment [6] is Homo sapiens. Description: Inhibition of Wnt in human DLD1 cells assessed as reduction in cyclin-D1 expression at 1 to 3 uM by Western blot analysis. The experiment is classed as cell-based. Summed up:
as §4

Experiment [7] deals with DLD-1. Description: Induction of mitochondrial dysfunction in human DLD1 cells assessed as increase in glycolytic ATP production at 3 uM by Seahorse XF real-time assay. The settings on record: Mitochondria. In outline: as §1
Experiment [8] is filed under the species Homo sapiens. Description: Inhibition of Wnt in human DLD1 cells assessed as reduction in Axin2 expression at 1 to 3 uM by Western blot analysis. The experiment is classed as cell-based. In outline:
as §4

In experiment [9] the test system is DLD-1. Description: Cytotoxicity against human DLD1 cells assessed as reduction in cell viability by Vi-Cell XR cell viability analyzer-based assay. The experiment is classed as functional. Summed up:
(§5)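 Colon cancer cells plated at 3.5×10^4 per well in 12-well plates. LS174T were in EMEM + 10% FBS; DLD-1 were in DMEM + 10% FBS. After 24 h, compound in DMSO added (DMSO control). Cell number and viability counted on a Vi-Cell XR analyzer. Triplicate wells.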

Experiment [10] relates to LS174T. Description: Induction of mitochondrial dysfunction in human LS174T cells assessed as increase in glycolytic ATP production at 3 uM by Seahorse XF real-time assay. The settings on record: Mitochondria. In outline: as §1
The species entered for experiment [11] is Homo sapiens. Description: Inhibition of Wnt in human SW620 cells assessed as reduction in c-Myc expression at 1 uM by Western blot analysis. The experiment is classed as cell-based. In outline: as §4
Experiment [12] is filed under the species Homo sapiens. Description: Inhibition of Wnt in human SW620 cells assessed as reduction in cyclin-D1 expression at 1 uM by Western blot analysis. The experiment is classed as cell-based. Summed up: as §4
For experiment [13], the system named is DLD-1. Description: Uncoupling of mitochondrial oxidative phosphorylation in human DLD1 cells at 3 uM in presence of oligomycin A by seahorse XFe96 analyser based assay. The settings on record: Mitochondria. In outline:
(§6)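 DLD-1 cells, about 3×10^4 per XF96 well, in XF medium with 25 mM glucose and 1 mM pyruvate. Mito stress sequence: oligomycin A 1 μM, then test compound 3 μM in DMSO in place of FCCP (FCCP 1 μM as control), then rotenone/antimycin A 1 μM each. Oxygen consumption rate recorded.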

For experiment [14], the system named is LS174T. Description: Induction of mitochondrial membrane potential disruption in human LS174T cells at 3 uM measured after 2 hrs by TMRM staining based fluorescence microscopic analysis. Conditions: Mitochondria. In outline:
(§7)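 Cells grown one day in 24-well plates: DLD-1 in DMEM + 10% serum, LS174T in RPMI1640 + 5% serum. Treated 2 h with compound in DMSO or DMSO, then stained with 100 nM TMRM for 15 min. Rinsed once with PBS and imaged by fluorescence microscopy at 568 nm.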

The subject of experiment [15] is DLD-1. Description: Induction of mitochondrial membrane potential disruption in human DLD1 cells at 3 uM measured after 2 hrs by TMRM staining based fluorescence microscopic analysis. Conditions: Mitochondria. Summed up:
as §7

The species entered for experiment [16] is Homo sapiens. Description: Inhibition of Wnt in human DLD1 cells assessed as reduction in c-Myc expression at 1 to 3 uM by Western blot analysis. The experiment is classed as cell-based. In outline: as §4
For experiment [17], the system named is LS174T. Description: Inhibition of LiCl-induced Wnt signaling in human LS174T cells assessed as reduction in beta-catenin accumulation. The experiment is classed as cell-based.
Experiment [18] is filed under the species Homo sapiens. Description: Inhibition of Wnt in human SW620 cells assessed as reduction in Axin2 expression at 1 uM by Western blot analysis. The experiment is classed as cell-based. Summed up:
as §4

For experiment [19], the system named is LS174T. Description: Inhibition of Wnt in human LS174T cells assessed as reduction in c-Myc expression at 1 uM by Western blot analysis. The experiment is classed as cell-based. Summed up: as §4
Experiment [20] deals with DLD-1. Description: Uncoupling of mitochondrial oxidative phosphorylation in human DLD1 cells assessed as increase in oxygen consumption rate at 3 uM in presence of oligomycin A by seahorse XFe96 analyser based assay. Conditions: Mitochondria. In outline: as §6
Experiment [21] has as its system DLD-1. Description: Induction of mitochondrial dysfunction in human DLD1 cells assessed as reduction in mitochondrial ATP production at 3 uM by Seahorse XF real-time assay. Conditions: Mitochondria. Summed up: as §1
Experiment [22] concerns the target T1, AMP-activated protein kinase, AMPK (Homo sapiens). Description: Activation of AMPK in human LS174T cells assessed as […] phosphorylation at S79 residue at 3 uM by Western blot analysis. The experiment is classed as cell-based. Summed up:
as §3

The test system of experiment [23] is HEK293. Description: Inhibition of LiCl-activated Wnt signaling in HEK293 cells at 0.5 uM by TOPFlash reporter gene assay. The experiment is classed as cell-based. The settings on record: Homo sapiens. In outline: as §2
The test system of experiment [24] is LS174T. Description: Cytotoxicity against human LS174T cells assessed as reduction in cell viability by Vi-Cell XR cell viability analyzer-based assay. The experiment is classed as functional. Summed up: as §5
The subject of experiment [25] is LS174T. Description: Inhibition of Wnt in human LS174T cells assessed as reduction in cyclin-D1 expression at 1 uM by Western blot analysis. The experiment is classed as cell-based. In outline:
as §4

Experiment [26] has as its system LS174T. Description: Inhibition of glucose metabolism in human LS174T cells assessed as reduction in ATP level at 10 mM by luminescence assay. The experiment is classed as functional, cell-based.
For experiment [27], the system named is HEK293. Description: Inhibition of LiCl-activated Wnt signaling in HEK293 cells at […] by TOPFlash reporter gene assay. The experiment is classed as cell-based. Conditions: Homo sapiens. In outline:
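Stable HEK293T line carrying Super 8xTOPFlash subcloned into pGL4.83 (hRlucP/Puro), selected with puromycin; Wnt signaling activated with 25 mM LiCl, compound added in DMSO (DMSO control); luciferase reporter readout. At least three independent repeats.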

`O=C(Nc1nnc(C(F)(F)F)s1)NC(CC(F)(F)F)(C(F)(F)F)C(F)(F)F`: the result (with LS174T [1]; in experiment [3]; with DLD-1 [7]; with LS174T [10]; in the experiment on DLD-1 [13]; in the experiment on LS174T [14]) was Active. The result (in the experiment on DLD-1 [15]; with DLD-1 [20]; in the experiment on DLD-1 [21]; in experiment [22]) was Active. Besides, the inhibition result in the experiment with HEK293 [2], in the experiment with LS174T [5], in the experiment listed under Homo sapiens [6], in the experiment filed under Homo sapiens [8], in the experiment listed under Homo sapiens [11] and in the experiment listed under Homo sapiens [12] was “Active” each time. For the same compound, the inhibition entry in the experiment filed under Homo sapiens [16], in the experiment on LS174T [17], in the experiment listed under Homo sapiens [18], in the experiment with LS174T [19] and with LS174T [25] was “Active” each time. In addition, the outcome in the experiment on HEK293 [4] was inactive. Moreover, the IC50 with DLD-1 [9] is 960 nM; with LS174T [24] it was 800 nM. Also, the inhibition entry with HEK293 [23] was “inactive”.
For the compound `OC[C@H]1OC(O)C[C@@H](O)[C@@H]1O` (some centres not stated), the inhibition result in the experiment with LS174T [26] and in the experiment on HEK293 [27] was “Active” throughout.
